Assay results from ChEMBL document CHEMBL1921704, “Discovery of N-aryl-2-acylindole human glucagon receptor antagonists” (Bioorg Med Chem Lett, 2011).
One block for each molecule: values may come before it. The source made the active and inactive calls. No cut-off for these calls is given here.

Legend:
Glucagon receptor [1] = biological target: T1, Glucagon receptor (Homo sapiens, UniProt P47871); test: Displacement of [125I]-glucagon from human glucagon receptor expressed in CHO cells after 4 to 12 hrs by scintillation proximity assay; format: cell-based
T1 sequence (P47871 whole entry): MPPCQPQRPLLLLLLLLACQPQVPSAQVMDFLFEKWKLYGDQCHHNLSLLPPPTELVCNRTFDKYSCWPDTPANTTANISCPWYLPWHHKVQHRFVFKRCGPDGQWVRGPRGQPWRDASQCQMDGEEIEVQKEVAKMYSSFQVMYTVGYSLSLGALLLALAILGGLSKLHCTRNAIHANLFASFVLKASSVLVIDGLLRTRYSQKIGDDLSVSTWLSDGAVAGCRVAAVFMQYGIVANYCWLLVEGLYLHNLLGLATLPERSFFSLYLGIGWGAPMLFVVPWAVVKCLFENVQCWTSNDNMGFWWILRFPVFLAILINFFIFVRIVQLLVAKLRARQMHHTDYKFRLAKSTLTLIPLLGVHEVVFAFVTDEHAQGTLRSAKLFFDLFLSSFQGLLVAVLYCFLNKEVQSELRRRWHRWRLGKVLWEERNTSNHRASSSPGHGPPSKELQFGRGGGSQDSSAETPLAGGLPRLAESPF
Method in brief: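 Scintillation proximity assay on membranes from CHO cells expressing hGCGR, measuring inhibition of ¹²⁵I-labelled glucagon binding. IC50 reported as the average rounded to two significant figures, with standard error of the mean when more than one measurement was made.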

Glucagon receptor [2] = biological target: T1, Glucagon receptor; test: Antagonist activity at human glucagon receptor expressed in CHO cells assessed as inhibition of forskolin/glucagon-induced cAMP production preincubated for 30 mins before glucagon challenge measured after 30 mins using [125I]-cAMP by liquid scintillation counting; format: functional, cell-based
Method in brief: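 Glucagon-induced cAMP production measured in CHO cells transfected with hGCGR. IC50 reported as the average rounded to two significant figures, with SEM when measured more than once.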

[3] = Oral bioavailability in rat at 2 mg/kg; format: ADME, organism-based; details: in vivo
Method in brief: (§1)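 Rat PK with dosing at 1 mg/kg IV and 2 mg/kg PO, vehicle DMSO/water/PEG400 15:35:55. Parameters were plasma clearance, Vd, t1/2, dose-normalised PO AUC and Cmax, and %F.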

[4] = Volume of distribution in rat at 1 mg/kg, iv and 2 mg/kg, po; format: ADME, organism-based; details: in vivo; method in brief: as §1
[5] = Plasma clearance in rat at 1 mg/kg, iv and 2 mg/kg, po; format: ADME, organism-based; method in brief: as §1
Rattus norvegicus [6] = test: Dose normalised Cmax in rat at 1 mg/kg, iv and 2 mg/kg, po; format: ADME, organism-based; details: in vivo; method in brief: as §1
[7] = Half life in rat at 1 mg/kg, iv and 2 mg/kg, po; format: ADME, organism-based; details: in vivo; method in brief: as §1
Rattus norvegicus [8] = test: Dose normalised AUC in rat at 2 mg/kg, po; format: ADME, organism-based; design: dose 2 mg/kg, route oral; details: in vivo; method in brief: as §1
[9] = biological target: Glucagon-like peptide 1 receptor (Homo sapiens, UniProt P43220); test: Antagonist activity at human GLP1 receptor assessed as inhibition of cAMP production; format: functional
Sequence of Glucagon-like peptide 1 receptor (P43220 whole entry): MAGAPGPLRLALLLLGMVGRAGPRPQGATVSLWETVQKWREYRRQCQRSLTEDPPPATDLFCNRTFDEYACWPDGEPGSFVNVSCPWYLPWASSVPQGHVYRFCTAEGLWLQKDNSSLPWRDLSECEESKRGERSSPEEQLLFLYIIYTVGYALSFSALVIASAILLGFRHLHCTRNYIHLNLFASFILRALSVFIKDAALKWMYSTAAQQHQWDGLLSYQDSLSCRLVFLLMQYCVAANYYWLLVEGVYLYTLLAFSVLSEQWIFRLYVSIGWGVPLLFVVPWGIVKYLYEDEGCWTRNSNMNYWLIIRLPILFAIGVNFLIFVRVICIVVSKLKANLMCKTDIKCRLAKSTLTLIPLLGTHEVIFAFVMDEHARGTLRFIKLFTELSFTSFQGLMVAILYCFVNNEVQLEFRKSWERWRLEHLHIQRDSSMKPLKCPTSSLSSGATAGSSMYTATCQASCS

Rattus norvegicus [10] = test: Stability of the compound in bile duct cannulated rat assessed as racemization at 2 mg/kg, iv by chiral HPLC analysis; format: ADME, organism-based; design: dose 2 mg/kg, route intravenous; details: in vivo
Method in brief: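 Radiolabelled compound given IV at 2 mg/kg to bile-duct-cannulated rats. Excreted parent compound analysed by chiral HPLC for racemization.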

Mus musculus [11] = test: Antidiabetic activity in human glucagon receptor transgenic mouse assessed as inhibition of glucagon-induced glucose excursion at 3 mg/kg, po administered 60 mins after glucagon challenge by glucometry; format: functional, organism-based; design: dose 3 mg/kg; details: in the assay text read “60 mins before glucagon challenge” for “60 mins after glucagon challenge”
Method in brief: (§2)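 Oral dosing to mice expressing human glucagon receptor, followed 60 min later by IP glucagon injection. Read-out was the glucagon-induced blood glucose excursion.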

Mus musculus [12] = test: Antidiabetic activity in human glucagon receptor transgenic mouse assessed as inhibition of glucagon-induced glucose excursion at 30 mg/kg, po administered 60 mins after glucagon challenge by glucometry; format: functional, organism-based; design: dose 30 mg/kg; details: in the assay text read “60 mins before glucagon challenge” for “60 mins after glucagon challenge”; method in brief: as §2
Plasma = test: Protein binding in Sprague-Dawley rat plasma at 20 mg/kg, po after 2 to 24 hrs; format: ADME, organism-based; design: dose 20 mg/kg, route oral; details: in vivo
Method in brief: (§3)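 Radiolabelled analog given orally at 20 mg/kg to Sprague-Dawley rats. Irreversible binding to plasma and liver proteins measured at 2, 6 and 24 h post dose.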

Liver microsomes [13] = test: Protein binding in human liver microsomes at 10 uM after 60 mins; format: ADME, Microsome; details: 1 h
Method in brief: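 Tritium-labelled analog incubated with human and rat liver microsomes for 60 min at 37 °C, then irreversible protein binding measured.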

[14] = Half life in dog at 0.5 mg/kg, iv and 2 mg/kg, po; format: ADME, organism-based, Canis lupus familiaris; details: in vivo
Rattus norvegicus [15] = test: Toxicity in rat assessed as tolerability at 100 mg/kg/day after 8 days; format: organism-based; details: in vivo, 192 h
Liver = test: Protein binding in Sprague-Dawley rat liver at 20 mg/kg, po after 2 to 24 hrs; format: ADME, organism-based; design: dose 20 mg/kg, route oral; details: in vivo; method in brief: as §3
[16] = Volume of distribution in dog at 0.5 mg/kg, iv and 2 mg/kg, po; format: ADME, organism-based, Canis lupus familiaris; details: in vivo
Mus musculus [17] = test: Antidiabetic activity in human glucagon receptor transgenic mouse assessed as inhibition of glucagon-induced glucose excursion at 10 mg/kg, po administered 60 mins after glucagon challenge by glucometry; format: functional, organism-based; design: dose 10 mg/kg; details: in the assay text read “60 mins before glucagon challenge” for “60 mins after glucagon challenge”; method in brief: as §2
Cytochrome P450 2D6 = Cytochrome P450 2D6 (Homo sapiens, UniProt P10635); test: Inhibition of CYP2D6; format: ADME
Sequence of Cytochrome P450 2D6 (P10635 whole entry): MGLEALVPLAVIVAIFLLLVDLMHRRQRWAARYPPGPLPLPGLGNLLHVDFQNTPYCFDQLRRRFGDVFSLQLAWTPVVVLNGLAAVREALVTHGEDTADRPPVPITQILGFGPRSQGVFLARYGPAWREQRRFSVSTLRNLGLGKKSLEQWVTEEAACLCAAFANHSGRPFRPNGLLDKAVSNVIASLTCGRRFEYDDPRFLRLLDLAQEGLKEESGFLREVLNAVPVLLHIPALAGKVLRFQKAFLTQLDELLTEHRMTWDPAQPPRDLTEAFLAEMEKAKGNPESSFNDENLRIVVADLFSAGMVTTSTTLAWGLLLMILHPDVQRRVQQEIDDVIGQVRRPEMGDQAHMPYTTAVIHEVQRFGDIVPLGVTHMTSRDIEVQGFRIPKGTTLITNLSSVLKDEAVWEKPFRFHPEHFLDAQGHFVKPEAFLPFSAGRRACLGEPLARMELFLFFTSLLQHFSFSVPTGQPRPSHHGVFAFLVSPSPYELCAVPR

[18] = Chemical stability of the compound in 1:1 mixtures of dioxane and buffered solutions at pH 2 to pH 10 assessed as racemization at 40 degree celsius after 24 hrs by chiral HPLC analysis; format: physicochemical; details: buffer, pH 2, 24 h
Liver microsomes [19] = test: Stability of the compound in human liver microsomes assessed as racemization at 10 uM after 60 mins by chiral HPLC analysis; format: ADME, Microsome; details: 1 h
Mus musculus [20] = test: Antidiabetic activity in human glucagon receptor transgenic ob/ob mouse hyperglycemic model assessed as reduction in ambient glucose level at 1 mg/kg, po over 6 hrs period; format: functional, organism-based; design: dose 1 mg/kg
Method in brief: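 Model was transgenic ob/ob/hGCGR diabetic mice. Ambient glucose was followed over 6 h after a single oral dose.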

[21] = biological target: T2, Gastric inhibitory polypeptide receptor (Homo sapiens, UniProt P48546); test: Antagonist activity at human GIP receptor assessed as inhibition of cAMP production; format: functional
T2 sequence (P48546 whole entry): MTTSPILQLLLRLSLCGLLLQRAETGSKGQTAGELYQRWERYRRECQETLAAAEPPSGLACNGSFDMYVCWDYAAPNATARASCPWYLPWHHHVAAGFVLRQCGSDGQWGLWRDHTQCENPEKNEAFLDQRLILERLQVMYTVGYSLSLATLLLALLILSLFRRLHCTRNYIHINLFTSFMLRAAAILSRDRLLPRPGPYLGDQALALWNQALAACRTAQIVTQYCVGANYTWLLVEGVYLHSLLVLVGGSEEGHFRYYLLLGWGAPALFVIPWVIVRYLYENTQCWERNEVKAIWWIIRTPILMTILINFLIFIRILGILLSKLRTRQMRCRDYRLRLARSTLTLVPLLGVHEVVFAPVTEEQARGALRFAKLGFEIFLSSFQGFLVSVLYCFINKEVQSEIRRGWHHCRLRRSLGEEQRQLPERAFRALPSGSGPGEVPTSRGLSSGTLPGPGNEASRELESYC

Canis familiaris [22] = test: Dose normalised Cmax in dog at 0.5 mg/kg, iv and 2 mg/kg, po; format: ADME, organism-based, Canis lupus familiaris; details: in vivo
[23] = Plasma clearance in dog at 0.5 mg/kg, iv and 2 mg/kg, po; format: ADME, organism-based, Canis lupus familiaris
Cytochrome P450 3A4 = Cytochrome P450 3A4 (Homo sapiens, UniProt P08684); test: Inhibition of CYP3A4; format: ADME
Sequence of Cytochrome P450 3A4 (P08684 whole entry): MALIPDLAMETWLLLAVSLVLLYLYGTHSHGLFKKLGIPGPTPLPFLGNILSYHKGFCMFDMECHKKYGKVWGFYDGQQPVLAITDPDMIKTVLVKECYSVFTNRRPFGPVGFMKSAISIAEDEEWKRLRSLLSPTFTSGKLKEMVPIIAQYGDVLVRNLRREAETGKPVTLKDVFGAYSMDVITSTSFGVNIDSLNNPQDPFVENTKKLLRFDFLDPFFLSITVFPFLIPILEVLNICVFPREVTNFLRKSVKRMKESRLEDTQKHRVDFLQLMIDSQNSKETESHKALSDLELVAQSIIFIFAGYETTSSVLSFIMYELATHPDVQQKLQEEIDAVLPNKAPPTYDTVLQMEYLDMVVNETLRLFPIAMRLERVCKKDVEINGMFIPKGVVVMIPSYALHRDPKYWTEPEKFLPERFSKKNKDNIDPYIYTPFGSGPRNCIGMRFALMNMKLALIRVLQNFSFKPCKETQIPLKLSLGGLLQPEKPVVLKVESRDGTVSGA

Cytochrome P450 2C9 = Cytochrome P450 2C9 (Homo sapiens, UniProt P11712); test: Inhibition of CYP2C9; format: ADME
Sequence of Cytochrome P450 2C9 (P11712 whole entry): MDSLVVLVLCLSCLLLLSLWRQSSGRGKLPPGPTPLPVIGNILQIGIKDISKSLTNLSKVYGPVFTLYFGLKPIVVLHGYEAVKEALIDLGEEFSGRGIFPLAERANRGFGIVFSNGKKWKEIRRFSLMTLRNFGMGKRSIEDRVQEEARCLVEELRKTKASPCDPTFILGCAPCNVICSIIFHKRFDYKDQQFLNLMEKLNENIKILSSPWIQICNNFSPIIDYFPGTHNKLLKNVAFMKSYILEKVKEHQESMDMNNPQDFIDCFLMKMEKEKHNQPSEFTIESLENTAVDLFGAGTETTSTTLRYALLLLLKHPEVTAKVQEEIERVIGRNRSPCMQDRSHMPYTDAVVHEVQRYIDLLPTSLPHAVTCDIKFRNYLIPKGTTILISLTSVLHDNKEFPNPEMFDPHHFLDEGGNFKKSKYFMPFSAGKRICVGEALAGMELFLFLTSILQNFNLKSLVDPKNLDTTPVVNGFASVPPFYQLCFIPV

[24] = Oral bioavailability in dog at 2 mg/kg; format: ADME, organism-based, Canis lupus familiaris; details: in vivo
Canis familiaris [25] = test: Dose normalised AUC in dog at 2 mg/kg, po; format: ADME, organism-based, Canis lupus familiaris; design: dose 2 mg/kg, route oral; details: in vivo
[26] = Oral bioavailability in rat; format: ADME, organism-based; details: in vivo; method in brief: as §1
[27] = Clearance in rat; format: ADME, organism-based; details: in vivo; method in brief: as §1
[28] = Solubility of the compound; format: physicochemical

Compound: CCCC(Cc1ccc(C(=O)NCCC(=O)O)cc1)C(=O)c1cc2cc(Cl)ccc2n1-c1cccc(OC(F)(F)F)c1 (single isomer, unassigned)
- IC50 (Glucagon receptor [1]): 24 nM
- IC50 (Glucagon receptor [2]): 35 nM

Compound: O=C(Nc1nnn[nH]1)c1ccc(Cn2c(C(=O)c3ccc(OC(F)(F)F)cc3)cc3ccc(C(F)(F)F)cc32)cc1
- bioavailability [26]: 40%
- IC50 (Glucagon receptor [1]): 51 nM
- clearance [27]: 10 mL/min/kg

Compound: Cn1/c(=N\c2ccc(OC(F)(F)F)cc2)n(Cc2ccc(C(=O)Nc3nnn[nH]3)cc2)c2cc(Cl)c(Cl)cc21
- solubility [28]: Insoluble

Compound: O=C(O)CCNC(=O)c1ccc(C[C@H](CC2CC2)C(=O)c2cc3cc(Cl)ccc3n2-c2cccc(C(F)(F)F)c2)cc1
- IC50 (Glucagon receptor [1]): 37 nM
- IC50 (Glucagon receptor [2]): 55 nM

Compound: CCCC(Cc1ccc(C(=O)NCCC(=O)O)cc1)C(=O)c1cc2cc(Cl)ccc2n1-c1cc(C)cc(C)c1 (single isomer, unassigned)
- IC50 (Glucagon receptor [1]): 120 nM

Compound: CCCC(Cc1ccc(C(=O)NCCC(=O)O)cc1)C(=O)c1cc2cc(Cl)ccc2n1-c1ccc(C(C)(C)C)cc1 (single isomer, unassigned)
- bioavailability [26]: 38%
- IC50 (Glucagon receptor [1]): 52 nM
- clearance [27]: 4.7 mL/min/kg
- IC50 (Glucagon receptor [2]): 52 nM

Compound: CC(C)CC[C@@H](Cc1ccc(C(=O)NCCC(=O)O)cc1)C(=O)c1cc2cc(Cl)ccc2n1-c1cccc(C(F)(F)F)c1
- IC50 (Glucagon receptor [1]): 17 nM
- IC50 (Glucagon receptor [2]): 36 nM

Compound: CCCC[C@@H](Cc1ccc(C(=O)NCCC(=O)O)cc1)C(=O)c1cc2cc(Cl)ccc2n1-c1cccc(C(F)(F)F)c1
- IC50 (Glucagon receptor [1]): 16 nM
- IC50 (Glucagon receptor [2]): 42 nM

More lines, in order of falling IC50 (Glucagon receptor [1]), values ahead:

- IC50 (Glucagon receptor [1]): 16 nM
- IC50 (Glucagon receptor [2]): 44 nM
Compound: CCCCC[C@@H](Cc1ccc(C(=O)NCCC(=O)O)cc1)C(=O)c1cc2cc(C(F)(F)F)ccc2n1-c1cccc(C(F)(F)F)c1

- bioavailability [3]: 17%
- Vd [4]: 0.84 L/kg
- clearance [5]: 9.2 mL/min/kg
- Cmax/dose (Rattus norvegicus [6]): 150 nM
- half-life [7]: 1.3 h
- IC50 (Glucagon receptor [1]): 12 nM
- IC50 (Glucagon receptor [2]): 17 nM
- AUC/dose (Rattus norvegicus [8]): 0.52 µM·h
Compound: CCCC(Cc1ccc(C(=O)NCCC(=O)O)cc1)C(=O)c1cc2cc(Cl)ccc2n1-c1ccc(Cl)c(C(F)(F)F)c1 (single isomer, unassigned)

- IC50 [9]: > 10000 nM
- Stability (Rattus norvegicus [10]): Stable
- PPB (Plasma): Not Active
- PB (Liver microsomes [13]): Not Active
- bioavailability [3]: 33%
- half-life [14]: 2.7 h
- Vd [4]: 0.98 L/kg
- clearance [5]: 6.8 mL/min/kg
- Cmax/dose (Rattus norvegicus [6]): 330 nM
- half-life [7]: 1.9 h
- PB (Liver): Not Active
- IC50 (Glucagon receptor [1]): 10 nM
- Vd [16]: 0.32 L/kg
- IC50 (Cytochrome P450 2D6): > 11000 nM
- Stability [18]: Stable
- Stability (Liver microsomes [19]): Stable
- IC50 [21]: 1400 nM
- Cmax/dose (Canis familiaris [22]): 840 nM
- clearance [23]: 3.8 mL/min/kg
- IC50 (Cytochrome P450 3A4): > 11000 nM
- IC50 (Glucagon receptor [2]): 12 nM
- IC50 (Cytochrome P450 2C9): > 11000 nM
- bioavailability [24]: 60%
- AUC/dose (Rattus norvegicus [8]): 1.46 µM·h
- AUC/dose (Canis familiaris [25]): 4.2 µM·h
Compound: CCCCC[C@@H](Cc1ccc(C(=O)NCCC(=O)O)cc1)C(=O)c1cc2cc(Cl)ccc2n1-c1cccc(C(F)(F)F)c1
- Activity (Mus musculus [11]): Active
- Activity (Mus musculus [12]): Active
- Activity (Rattus norvegicus [15]): Non-toxic
- Activity (Mus musculus [17]): Active
- Activity (Mus musculus [20]): Active

- bioavailability [3]: 9.1%
- Vd [4]: 0.9 L/kg
- clearance [5]: 24 mL/min/kg
- Cmax/dose (Rattus norvegicus [6]): 70 nM
- half-life [7]: 1.1 h
- IC50 (Glucagon receptor [1]): 9.2 nM
- IC50 (Glucagon receptor [2]): 34 nM
- AUC/dose (Rattus norvegicus [8]): 0.15 µM·h
Compound: CCC[C@@H](Cc1ccc(C(=O)NCCC(=O)O)cc1)C(=O)c1cc2cc(Cl)ccc2n1-c1cccc(C(F)(F)F)n1

- IC50 (Glucagon receptor [1]): 5.7 nM
- IC50 (Glucagon receptor [2]): 17 nM
Compound: CCCCC[C@@H](Cc1ccc(C(=O)NCCC(=O)O)cc1)C(=O)c1cc2cc(OC(F)(F)F)ccc2n1-c1cccc(C(F)(F)F)c1
